Tests used:
[1] = Blood pressure and renal function with acute IV infusion; type: in vivo, Fischer rats; settings: mean ± SEM, n=4/group; for UV (urine flow): 60 min clearance; for UNaV (urinary sodium excretion rate): flame photometry; for GFR (glomerular filtration rate): inulin clearance; for ΔMAP (change in mean arterial pressure): normal rats
Outline: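 Male Fischer rats (about 2 months, 200–250 g) under isoflurane (2–3% in oxygen) had jugular vein, carotid artery and bladder catheters. After 30 min equilibration with IV inulin and saline, test compound or 0.9% saline vehicle was infused IV with inulin for 75 min, including a 15 min lead-in. BP was recorded and urine collected over a 60 min clearance period. Urinary sodium was measured by flame photometry and inulin by anthrone; GFR was taken from inulin clearance. n=4/group.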

[2] = Plasma CNP-like levels; type: in vivo, Fischer rats; settings: low, medium and high dose (4.55, 45.5, 455 pmol/kg/min) IV infusion 75 min, normal rats, RIA, n=4/group
Outline: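 They then received a 75 min continuous IV infusion (15 min lead-in) of native peptide, analogue or 0.9% saline vehicle with inulin. Infusion rate was weight-adjusted. Blood was taken after the 60 min clearance period. A non-equilibrium RIA used a CNP-sequence antibody (standard curve 0.5–128 pg; <1% cross-reactivity with ANP, BNP).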

[3] = test system: human cardiac fibroblasts (HCFs); assay: Fibroblast proliferation quantified by cell counting, HCFs; type: cell-based; settings: 10^−6 M, TGFβ−1 5 ng/ml, 72 hours, trypan blue, Cedex XS Analyzer (Supplemental Table 2)
Outline: (§1)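 Fibroblasts at passages 4–8, purity checked by vimentin immunostaining, were counted, seeded in complete medium and held overnight at 37 °C, 5% CO2. Medium was replaced with fresh medium containing TGFβ-1 (5 ng/ml) alone or with test compound (10−8, 10−7 or 10−6 M) for 8 or 72 h. Cells were then trypsinized, stained with 0.2% trypan blue and counted on an automated analyzer.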

[4] = test system: human renal fibroblasts (HRFs); assay: Differentiation to myofibroblasts; type: cell-based; settings: 10^−6 M, TGFβ−1 5 ng/mL
Outline: (§2)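 Fibroblasts were serum-starved in 0.01% FBS for 48 h, then given TGFβ-1 (5 ng/ml) with or without test compound (10−6 M) for 24, 48 and 72 h. For immunostaining, cells were fixed in 4% formaldehyde, permeabilised with 0.2% Triton X-100, and stained with anti-α-SMA (1:200, 4 °C overnight), a Texas Red secondary and DAPI; confocal images were scored as corrected total cell fluorescence. For western blots, NP-40 lysates were probed for α-SMA and normalised to GAPDH.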

[5] = test system: human renal fibroblasts (HRFs); assay: Live-cell real-time proliferation imaging; type: cell-based; settings: 10^−6 M, similar to vehicle (Supplemental Table 1)
[6] = test system: parental HEK293 cells; assay: cGMP generation in parental; type: cell-based, human; settings: levels similar to vehicle treatment (Supplemental Figure 2)
Outline: (§3)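 HEK293 cells stably expressing human pGC-A or pGC-B, or parental cells, were kept in DMEM with 10% FBS and 250 ug/ml G418. Cells were grown overnight to 80–90% confluency. They were treated for 10 min with serial concentrations (10−10 to 10−6 M) in HBSS containing 0.1% BSA, 2 mM HEPES and 0.5 mM IBMX; buffer alone served as vehicle. After a PBS wash and lysis in 0.1 M HCl, intracellular cGMP was measured by ELISA.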

[7] = molecular target: T1, human pGC-B receptor (Homo sapiens, UniProt P20594); assay: cGMP generation in HEK293 cells overexpressing human pGC-B; type: cell-based; settings: 10 min
T1 sequence (P20594 23-1047): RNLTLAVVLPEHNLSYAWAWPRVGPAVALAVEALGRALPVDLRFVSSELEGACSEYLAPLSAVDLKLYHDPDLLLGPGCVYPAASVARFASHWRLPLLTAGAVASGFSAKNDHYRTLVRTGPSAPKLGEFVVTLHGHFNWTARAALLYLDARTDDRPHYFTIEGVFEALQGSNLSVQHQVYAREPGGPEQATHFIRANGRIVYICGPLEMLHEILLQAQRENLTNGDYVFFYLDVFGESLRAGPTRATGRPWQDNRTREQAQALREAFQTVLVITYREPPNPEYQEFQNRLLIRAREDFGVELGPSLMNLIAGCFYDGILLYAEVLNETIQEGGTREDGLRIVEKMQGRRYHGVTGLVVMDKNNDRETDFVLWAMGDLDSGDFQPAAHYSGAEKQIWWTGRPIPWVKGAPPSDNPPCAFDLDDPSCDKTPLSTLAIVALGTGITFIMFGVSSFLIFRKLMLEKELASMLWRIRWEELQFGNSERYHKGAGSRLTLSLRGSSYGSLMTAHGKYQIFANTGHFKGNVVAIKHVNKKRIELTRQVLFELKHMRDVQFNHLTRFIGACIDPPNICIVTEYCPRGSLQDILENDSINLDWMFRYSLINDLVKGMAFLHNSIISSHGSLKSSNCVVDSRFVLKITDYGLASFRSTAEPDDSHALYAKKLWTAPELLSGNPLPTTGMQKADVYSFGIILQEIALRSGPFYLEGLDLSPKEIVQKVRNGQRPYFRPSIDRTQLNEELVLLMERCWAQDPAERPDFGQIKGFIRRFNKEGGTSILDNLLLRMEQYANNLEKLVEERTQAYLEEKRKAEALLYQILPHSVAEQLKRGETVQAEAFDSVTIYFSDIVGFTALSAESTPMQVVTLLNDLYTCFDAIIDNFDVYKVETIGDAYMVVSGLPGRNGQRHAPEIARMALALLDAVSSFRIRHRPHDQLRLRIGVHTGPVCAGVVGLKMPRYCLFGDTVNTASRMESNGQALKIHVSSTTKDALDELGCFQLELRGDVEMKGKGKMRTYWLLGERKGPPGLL
Outline: as §3

[8] = test system: human renal fibroblasts (HRFs); assay: Fibroblast proliferation quantified by cell counting, HRFs; type: cell-based; settings: 10^−6 M, TGFβ−1 5 ng/ml, 72 hours, trypan blue, Cedex XS Analyzer (Supplemental Table 2)
Outline: as §1

[9] = test system: human cardiac fibroblasts (HCFs); assay: Live-cell real-time proliferation imaging; type: cell-based; settings: 10^−6 M, similar to vehicle (Supplemental Table 1)
[10] = test system: human cardiac fibroblasts (HCFs); assay: Differentiation to myofibroblasts; type: cell-based; settings: 10^−6 M, TGFβ−1 5 ng/mL
Outline: as §2

[11] = test system: human cardiac fibroblasts (HCFs); assay: cGMP generation in human primary cardiac fibroblasts; type: cell-based; settings: 10^−8, 10^−7 and 10^−6 M, 10 min, 0.5 mM IBMX, cGMP ELISA, vs vehicle
Outline: (§4)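 Primary human cardiac and renal fibroblasts, checked for purity by vimentin staining, were used at passages 4–8. Cells grown to 80% confluency were treated for 10 min with buffer (HBSS, 0.1% BSA, 2 mM HEPES, 0.5 mM IBMX) alone or with test compound at 10−8, 10−7 or 10−6 M. Cells were washed in PBS and lysed in 0.1 M HCl, and intracellular cGMP was measured by ELISA.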

[12] = test system: human renal fibroblasts (HRFs); assay: cGMP generation in human primary renal fibroblasts; type: cell-based
Outline: as §4

[13] = High = 455 pmol/kg/min IV infusion
[14] = Low = 4.55 pmol/kg/min IV infusion
[15] = Medium = 45.5 pmol/kg/min IV infusion
[16] = 48 and 72 hours (data not shown)
[17] = 24 hours, immunostaining and western blotting

NH2 - DLRVDTKSRAAWARLLQEHPNARKYKGANKKGLSKGCFGLKLDRIGSMSGLGC – COOH [C53]
UV (urine flow) [1, 13]: 13.5 ± 2.0 µL/min
UNaV (urinary sodium excretion rate) [1, 13]: 1.1±0.3 uEq/min
GFR (glomerular filtration rate) [1, 13]: 1.1 ± 0.2 mL/min
ΔMAP (change in mean arterial pressure) [1, 13]: −3.7±2.6 mmHg
UV (urine flow) [1, 14]: 13.3 ± 2.0 µL/min
UNaV (urinary sodium excretion rate) [1, 14]: 0.9±0.2 uEq/min
GFR (glomerular filtration rate) [1, 14]: 1.2 ± 0.1 mL/min
ΔMAP (change in mean arterial pressure) [1, 14]: −0.5±1.0 mmHg
UV (urine flow) [1, 15]: 11.3 ± 0.8 µL/min
UNaV (urinary sodium excretion rate) [1, 15]: 1.0±0.1 uEq/min
GFR (glomerular filtration rate) [1, 15]: 1.5 ± 0.1 mL/min
ΔMAP (change in mean arterial pressure) [1, 15]: −1.4±1.1 mmHg
Plasma CNP-like levels (CLL) [2]: increased plasma CLL levels in a dose-dependent manner
TGFβ−1 induced HCFs proliferation by cell counting [3]: suppressed TGFβ−1 induced proliferation
Reduction of differentiation of HRFs to myofibroblasts [4, 16]: not sustained
Differentiation of HRFs to myofibroblasts (α-SMA expression) [4, 17]: significantly reduced the differentiation
HRFs proliferation in the absence of TGFβ−1 stimulation [5]: had no effect on proliferation
cGMP generation in parental HEK293 cells [6]: did not generate cGMP
cGMP generation in HEK293 pGC-B cells compared to vehicle ([7]; 10^−8.5 to 10^−6 M, 0.5 mM IBMX, intracellular cGMP ELISA, triplicate): significant cGMP generation
pGC-B receptor potency compared to CNP ([7]; HEK293 pGC-B cells, 10^−10 to 10^−6 M, cGMP ELISA): no difference observed
TGFβ−1 induced HRFs proliferation by cell counting [8]: suppressed TGFβ−1 induced proliferation
HCFs proliferation in the absence of TGFβ−1 stimulation [9]: had no effect on proliferation
Reduction of differentiation of HCFs to myofibroblasts [10, 16]: not sustained
Differentiation of HCFs to myofibroblasts (α-SMA expression) [10, 17]: significantly reduced the differentiation
Intracellular cGMP in HCFs [11]: increased intracellular cGMP levels
Intracellular cGMP in HRFs ([12]; 10^−8, 10^−7 and 10^−6 M, 10 min, 0.5 mM IBMX, cGMP ELISA, vs vehicle, dose-dependent): increased intracellular cGMP levels
cGMP values in HRFs compared to HCFs ([12]; ratio HRFs/HCFs): 16 fold

— PMC6557127 (Journal of molecular and cellular cardiology, 2019)
